Results as given in ChEMBL document CHEMBL1144771, “Synthesis of 1-substituted 3-pyridinylmethylidenylindolin-2-ones and 1-substituted 3-quinolinylmethylidenylindolin-2-ones as the enhancers of ATRA-induced differentiation in HL-60 cells” (Bioorg Med Chem, 2008).
Calls of active or inactive are those of the source. The rule behind the calls is not given here.

Columns and labels:
[1] = tested on: HL-60; assay: Induction of cell differentiation in human HL60 cells at 5.0 uM after 72 hrs by NBT reduction assay; format: functional
[2] = tested on: HL-60; assay: Cytotoxicity against human HL60 cells after 72 hrs by MTT assay; format: functional, cell-based
Method in brief: (§1)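 Log-phase HL-60 cells at 4×10^4 cells/mL in RPMI-1640 with 10% FBS, 37 °C, 5% CO2. Treated 72 h with compound, with or without 5 nM ATRA. Cells washed in cold PBS, given MTT (5 mg/mL solution) in HBSS for 2 h at 37 °C in the dark. Formazan dissolved in DMSO, absorbance read at 570 nm. Viability given as % of vehicle control; means ± SD, four independent experiments.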

[3] = tested on: HL-60; assay: Induction of cell differentiation in human HL60 cells at 2.5 uM after 72 hrs by NBT reduction assay; format: functional
[4] = tested on: HL-60; assay: Induction of cell differentiation in human HL60 cells at 1.0 uM after 72 hrs by NBT reduction assay; format: functional
[5] = tested on: HL-60; assay: Cytotoxicity against human HL60 cells at 5.0 uM after 72 hrs by MTT assay relative to control; format: functional; method in brief: as §1
[6] = tested on: HL-60; assay: Cytotoxicity against human HL60 cells at 1.0 uM after 72 hrs by MTT assay relative to control; format: functional; method in brief: as §1
[7] = tested on: HL-60; assay: Cytotoxicity against human HL60 cells at 2.5 uM after 72 hrs by MTT assay relative to control; format: functional; method in brief: as §1
[8] = tested on: HL-60; assay: Induction of cell differentiation in human HL60 cells at 2.0 uM after 72 hrs by NBT reduction assay relative to control; format: functional
[9] = tested on: HL-60; assay: Cytotoxicity against human HL60 cells at 0.5 uM after 72 hrs by MTT assay; format: functional; method in brief: as §1
[10] = tested on: HL-60; assay: Cytotoxicity against human HL60 cells at 2 uM after 72 hrs by MTT assay relative to control; format: functional; method in brief: as §1
[11] = tested on: HL-60; assay: Induction of cell differentiation in human HL60 cells at 0.5 uM after 72 hrs by NBT reduction assay; format: functional
[12] = tested on: HL-60; assay: Cytotoxicity against human HL60 cells at 0.1 uM after 72 hrs by MTT assay relative to control; format: functional; method in brief: as §1
[13] = tested on: HL-60; assay: Cytotoxicity against human HL60 cells at 0.5 uM after 72 hrs by MTT assay relative to control; format: functional; method in brief: as §1
[14] = tested on: HL-60; assay: Induction of cell differentiation in human HL60 cells at 0.1 uM after 72 hrs by NBT reduction assay; format: functional
[15] = tested on: HL-60; assay: Cytotoxicity against human HL60 cells at 1.0 uM after 72 hrs by MTT assay; format: functional; method in brief: as §1
[16] = tested on: HL-60; assay: Cytotoxicity against human HL60 cells at 2.5 uM after 72 hrs by MTT assay; format: functional; method in brief: as §1
[17] = tested on: HL-60; assay: Cytotoxicity against human HL60 cells at 2 uM after 72 hrs by MTT assay; format: functional, cell-based; method in brief: as §1
[18] = tested on: HL-60; assay: Induction of cell differentiation in human HL60 cells at 2.0 uM after 72 hrs by NBT reduction assay; format: functional, cell-based
[19] = tested on: HL-60; assay: Effect on morphology in human HL60 cells assessed as population of horseshoe-shape nuclei at 2 uM after 72 hrs; format: functional, cell-based
Method in brief: (§2)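 HL-60 cells (4×10^4) treated 72 h with vehicle, 2 µM compound alone, 2 µM compound plus 5 nM ATRA, 5 nM ATRA, or 1 µM ATRA. Unstained cells examined for spindle shape at 200× magnification. Liu's-stained cells examined by optical microscopy for horseshoe-shaped nuclei.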

[20] = tested on: HL-60; assay: Effect on morphology in human HL60 cells assessed as spindle-shape at 2 uM after 72 hrs; format: functional, cell-based; method in brief: as §2
[21] = tested on: HL-60; assay: Induction of cell differentiation in human HL60 cells at 2.5 uM after 72 hrs by NBT reduction assay relative to control; format: functional
[22] = tested on: HL-60; assay: Induction of cell differentiation in human HL60 cells at 5.0 uM after 72 hrs by NBT reduction assay relative to control; format: functional
[23] = tested on: HL-60; assay: Cytotoxicity against human HL60 cells at 1.0 uM after 72 hrs by MTT assay relative to ATRA; format: functional; details: in the assay text read “relative to control” for “relative to ATRA”; method in brief: as §1
[24] = Cytotoxicity against human leukocytes after 48 hrs by MTT assay; format: cell-based; details: Leukocyte
Method in brief: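 Human normal leukocytes in RPMI-1640 with 10% FBS. Treated with vehicle, compound alone, or compound plus 5 nM ATRA; 48 h per the legend (72 h per methods). Viability by MTT with formazan absorbance at 570 nm; 50% growth-inhibition concentration reported. Means ± SD, four experiments.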

[25] = tested on: HL-60; assay: Cell cycle arrest in human HL60 cells assessed as increase in G0/G1 phase accumulation at 2 uM after 72 hrs by flow cytometry; format: functional
Method in brief: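 HL-60 cells at 4×10^4 cells/mL, 72 h with vehicle, ATRA (5 nM or 1 µM), 2 µM compound alone, or 2 µM compound plus 5 nM ATRA. Cells fixed in 70% ice-cold ethanol at -20 °C overnight. Stained 30 min at 37 °C in the dark with 1% Triton X-100, 0.1 mg/mL RNase and 4 µg/mL propidium iodide. G0/G1 fraction by flow cytometry; means ± SD, four experiments.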

[26] = tested on: HL-60; assay: Cytotoxicity against human HL60 cells at 5.0 uM after 72 hrs by MTT assay; format: functional, cell-based; method in brief: as §1
[27] = tested on: HL-60; assay: Cytotoxicity against human HL60 cells at 10.0 uM after 72 hrs by MTT assay relative to control; format: functional; method in brief: as §1
[28] = tested on: HL-60; assay: Induction of cell differentiation in human HL60 cells at 10.0 uM after 72 hrs by NBT reduction assay; format: functional

Compound | Activity [1] | IC50 ([2]; Homo sapiens, HL-60, 72 h) [µM] | Activity [3] | Activity [4] | Activity [5] [%] | Activity [6] [%] | Activity [7] [%] | Activity [11] [%] | other results
CC(c1ccccc1)N1C(=O)/C(=C\c2ccccn2)c2ccccc21 (centres undefined) | 2% | 5.9 | 0.7% | 0.7% | 55.7 | 90 | 87.1 | – | –
CC(c1ccccc1)N1C(=O)/C(=C/c2cnc3ccccc3c2)c2ccccc21 (centres undefined) | – | 1.4 | – | 4.3% | – | 82.9 | – | 0.8 | Activity [8]: 37.7%; Activity [9]: 109.9%; Activity [10]: 25.5%
O=C1/C(=C\c2ccncc2)c2ccccc2N1Cc1ccc2ccccc2c1 | – | – | – | Toxic | – | – | – | 0.7 | Activity [12]: 78.2%; Activity [13]: 59.6%; Activity [14]: 0.8%; Activity [15]: Toxic
O=C1/C(=C\c2ccccn2)c2ccccc2N1Cc1ccccc1 | 3.4% | 3.6 | 0.7% | 0.7% | 24.7 | – | – | – | Activity [16]: 98.5%; Activity [15]: 116.6%
CC(c1ccccc1)N1C(=O)/C(=C\c2ccncc2)c2ccccc21 (centres undefined) | – | – | – | 0.8% | – | 49.2 | – | 1 | Activity [17]: Toxic; Activity [13]: 66.7%; Activity [18]: Toxic
CC(c1ccccc1)N1C(=O)/C(=C\c2cnc3ccccc3c2)c2ccccc21 (stereo in doubt; 25) [listing 1 of 2 here] | – | – | – | – | – | – | – | – | Activity [19]: Active; Activity [20]: Active
O=C1/C(=C\c2ccncc2)c2ccccc2N1Cc1ccccc1 | – | 1.9 | – | 1.2% | – | 85.6 | 24.4 | 0.3 | Activity [9]: 101%; Activity [21]: 7%
O=C1/C(=C\c2cccnc2)c2ccccc2N1Cc1ccccc1 | 2.7% | 3.8 | 0.8% | 0.7% | 25.4 | 93.2 | 75.9 | – | –
O=C1/C(=C\c2cc[n+]([O-])cc2)c2ccccc2N1Cc1ccccc1 | – | 2.9 | 3.2% | 1.6% | 22 | – | 43.4 | – | Activity [22]: 11.5%; Activity [23]: 90%
CC(c1ccccc1)N1C(=O)/C(=C\c2ccc3ccccc3n2)c2ccccc21 (centres undefined) | – | 3.4 | 1% | 0.8% | 18.5 | – | 81.3 | – | Activity [22]: 15%; Activity [15]: 103.2%
O=C1/C(=C\c2ccc3ccccc3n2)c2ccccc2N1Cc1ccccc1 | 4.4% | 2.8 | 2% | 2% | 12.2 | 82.7 | 55.7 | – | –
CC(c1ccccc1)N1C(=O)/C(=C\c2cnc3ccccc3c2)c2ccccc21 (stereo in doubt; 25) [listing 2 of 2 here] | – | – | – | 0.3% | – | 70.9 | – | 0.8 | Activity [8]: 33.9%; IC50 ([2]; hl-60): 1.4 µM; Activity [10]: 24.7%; IC50 [24]: 14 µM; Activity [13]: 89.5%; Activity [25]: 49.8%
O=C1/C(=C\c2cnc3ccccc3c2)c2ccccc2N1Cc1ccccc1 | – | 3.2 | 0.8% | 0.7% | 10.9 | – | 70.6 | – | Activity [22]: 23.6%; Activity [15]: 117.4%
CC(c1ccccc1)N1C(=O)/C(=C\c2cccnc2)c2ccccc21 (centres undefined) | – | 3.3 | 2.5% | 0.8% | 19.6 | 88 | 87 | – | Activity [21]: 2.5%
CC(c1ccccc1)N1C(=O)/C(=C\c2cnc3ccccc3c2)c2ccccc21 (stereo in doubt; 25Z) | – | 1.5 | – | 3.8% | – | 82.3 | – | 1.3 | Activity [8]: 40.8%; Activity [9]: 116.1%; Activity [10]: 20.3%
CC(c1ccccc1)N1C(=O)/C(=C\c2ccnc3ccccc23)c2ccccc21 (centres undefined) | Toxic | – | – | 1.2% | – | 72.6 | 31 | – | Activity [26]: Toxic; Activity [21]: 20.8%
O=C1/C(=C\c2ccnc3ccccc23)c2ccccc2N1Cc1ccccc1 | 2.1% | 10.6 | – | 0.8% | 73.8 | 85.2 | – | – | Activity [27]: 51.2%; Activity [28]: 4.7%
O=C1/C(=C\c2ccncc2)c2ccccc2N1Cc1cccc2ccccc12 | – | – | Toxic | 0.5% | – | – | – | 0.8 | Activity [16]: Toxic; Activity [9]: 103.6%; Activity [15]: 90.8%
